{
  "source": "PubChem BioAssay AID624368",
  "about": "(Broad Institute, 2012)",
  "note": "Activity calls are given as the source filed them.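 How the source made its calls: active means viability drop with AC50 at most twice the sample's highest valid dose; inconclusive means flat curve with moderate loss, or a poor fit; inactive means the rest.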",
  "data": [
    {"system": "A375 viability, CellTiter-Glo ATP luminescence, 24 h", "experiment": "A375 melanoma cell proliferation, dose response, counter-screen for MITF inhibitor project, CellTiter-Glo luminescence, dry powder, set 5 (AID 624368)", "conditions": "not given", "outline": "(§1)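 Detection: ATP luminescence, CellTiter-Glo / Material: MITF-independent A375 melanoma cells / Incubation: 24 h compound exposure, 37 °C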", "values": [
      {"smiles": "CN1CCN(C2=C(Nc3ccccc3)C(=O)c3ccccc3C2=O)CC1", "AC50": "> 70 µM (inactive)"},
      {"smiles": "CC(=O)N(C)C1=C(N2CCN(C)CC2)C(=O)c2ccccc2C1=O", "AC50": "24.3 µM"},
      {"smiles": "CC1CCN(CC(CS(=O)(=O)c2ccc([N+](=O)[O-])cc2)N2CCC(C)CC2)CC1", "note": "(configuration not stated)", "AC50": "> 70 µM (inactive)"},
      {"smiles": "COc1ccc(S(=O)(=O)N(C(C)=O)c2ccc(OC(C)=O)c3ccccc23)cc1[N+](=O)[O-]", "AC50": "> 70 µM (inactive)"},
      {"smiles": "O=C1C(NS(=O)(=O)c2cccs2)=C(c2ccccc2)C(=O)c2ccccc21", "AC50": "> 70 µM (inactive)"},
      {"smiles": "CCN(CC)CCCNC1=C(Nc2ccccc2)C(=O)c2ccccc2C1=O", "AC50": "> 70 µM (inactive)"},
      {"smiles": "O=C1C(Nc2ccccc2)=C(N2CCSCC2)C(=O)c2ccccc21", "AC50": "> 70 µM (inactive)"},
      {"smiles": "O=C1C(NS(=O)(=O)c2cccs2)=C(N2CCCCC2)C(=O)c2ccccc21", "AC50": "> 70 µM (inactive)"},
      {"smiles": "O=C1C(Nc2ccccc2)=C(c2ccccc2)C(=O)c2ccccc21", "AC50": "> 70 µM (inactive)"},
      {"smiles": "COC1=C(NS(=O)(=O)c2ccc(Br)cc2)C(=O)c2ccccc2C1=O", "AC50": "> 70 µM (inactive)"},
      {"smiles": "O=C1C(Nc2ccccc2)=C(N2CCCCC2)C(=O)c2ccccc21", "AC50": "> 70 µM (inactive)"},
      {"smiles": "CN1CCN(C2=C(NC(=O)c3ccc(Br)cc3)C(=O)c3ccccc3C2=O)CC1", "AC50": "32.2 µM"},
      {"smiles": "NC1=CC(=O)c2ccccc2C1=O", "AC50": "> 70 µM (inactive)"},
      {"smiles": "O=C(NC1=C(c2ccccc2)C(=O)c2ccccc2C1=O)c1ccco1", "AC50": "29.1 µM"},
      {"smiles": "NC1=C(NC(=O)c2ccccc2)C(=O)c2ccccc2C1=O", "AC50": "> 70 µM (inactive)"},
      {"smiles": "O=C1C(NS(=O)(=O)c2ccccc2)=C(c2ccccc2)C(=O)c2ccccc21", "AC50": "> 70 µM (inactive)"},
      {"smiles": "O=C1C=C(NS(=O)(=O)c2ccccc2)C(=O)c2ccccc21", "AC50": "> 70 µM (inactive)"},
      {"smiles": "C=CCNC1=C(N(C)C(C)=O)C(=O)c2ccccc2C1=O", "AC50": "23 µM"},
      {"smiles": "O=C(NC1=C(N2CCOCC2)C(=O)c2ccccc2C1=O)c1ccc(Br)cc1", "AC50": "> 70 µM (inactive)"},
      {"smiles": "CCN(CC)CCNC1=C(Nc2ccccc2)C(=O)c2ccccc2C1=O", "AC50": "> 70 µM (inactive)"},
      {"smiles": "O=C1C=C(NS(=O)(=O)c2cccs2)C(=O)c2ccccc21", "AC50": "> 70 µM (inactive)"},
      {"smiles": "Cc1ccc(C(=O)NC2=C(c3ccccc3)C(=O)c3ccccc3C2=O)o1", "AC50": "32 µM"},
      {"smiles": "O=C1C(NS(=O)(=O)c2ccc(Br)s2)=C(N2CCOCC2)C(=O)c2ccccc21", "AC50": "> 70 µM (inactive)"},
      {"smiles": "COC1=C(NS(=O)(=O)c2ccccc2)C(=O)c2ccccc2C1=O", "AC50": "> 70 µM (inactive)"},
      {"smiles": "COC1=C(NS(=O)(=O)c2cccs2)C(=O)c2ccccc2C1=O", "AC50": "> 70 µM (inactive)"},
      {"smiles": "NC1=C(NS(=O)(=O)c2cccs2)C(=O)c2ccccc2C1=O", "AC50": "> 70 µM (inactive)"},
      {"smiles": "O=C(NC1=C(N2CCSCC2)C(=O)c2ccccc2C1=O)c1ccc(Br)cc1", "AC50": "> 70 µM (inactive)"},
      {"smiles": "C[C@@H](NC1=C(Nc2ccccc2)C(=O)c2ccccc2C1=O)c1ccccc1", "AC50": "> 70 µM (inactive)"},
      {"smiles": "C=CCNC1=C(Nc2ccccc2)C(=O)c2ccccc2C1=O", "AC50": "> 70 µM (inactive)"},
      {"smiles": "O=C1C(NS(=O)(=O)c2ccc(Br)s2)=C(N2CCSCC2)C(=O)c2ccccc21", "AC50": "> 70 µM (inactive)"},
      {"smiles": "NC1=C(NS(=O)(=O)c2ccc(Br)cc2)C(=O)c2ccccc2C1=O", "AC50": "> 70 µM (inactive)"},
      {"smiles": "COC1=C(Nc2ccccc2)C(=O)c2ccccc2C1=O", "AC50": "> 70 µM (inactive)"},
      {"smiles": "Cc1nc2ccccc2n1/N=C/c1ccc([N+](=O)[O-])s1", "AC50": "> 70 µM (inactive)"},
      {"smiles": "NC1=C(c2ccccc2)C(=O)c2ccccc2C1=O", "AC50": "> 70 µM (inactive)"},
      {"smiles": "O=C1C=C(Nc2ccccc2)C(=O)c2ccccc21", "AC50": "> 70 µM (inactive)"},
      {"smiles": "O=C(CNc1cccc2ccccc12)N/N=C/c1ccc([N+](=O)[O-])o1", "AC50": "> 70 µM (inactive)"},
      {"smiles": "NC1=C(NS(=O)(=O)c2ccccc2)C(=O)c2ccccc2C1=O", "AC50": "> 70 µM (inactive)"},
      {"smiles": "C=CCNC1=C(Cl)C(=O)c2ccccc2C1=O", "AC50": "> 70 µM (inactive)"},
      {"smiles": "CCN1CCN(C2=C(NC(=O)c3ccc(Br)cc3)C(=O)c3ccccc3C2=O)CC1", "AC50": "28 µM"},
      {"smiles": "O=C1C(Nc2ccccc2)=C(N2CCOCC2)C(=O)c2ccccc21", "AC50": "> 70 µM (inactive)"},
      {"smiles": "O=C(NC1=C(N2CCCCC2)C(=O)c2ccccc2C1=O)c1ccc(Br)cc1", "AC50": "> 70 µM (inactive)"},
      {"smiles": "CN1CCN(C2=C(NS(=O)(=O)c3ccc(Br)s3)C(=O)c3ccccc3C2=O)CC1", "AC50": "> 70 µM (inactive)"},
      {"smiles": "O=C1C(NS(=O)(=O)c2ccc(Br)s2)=C(N2CCCCC2)C(=O)c2ccccc21", "AC50": "> 70 µM (inactive)"},
      {"smiles": "CCN1CCN(C2=C(NS(=O)(=O)c3ccc(Br)s3)C(=O)c3ccccc3C2=O)CC1", "AC50": "> 70 µM (inactive)"}
    ]},
    {"system": "not listed separately", "experiment": "A375 melanoma cell proliferation, dose response, counter-screen for MITF inhibitor project, CellTiter-Glo luminescence, dry powder, set 5 (AID 624368)", "conditions": "A375 viability, CellTiter-Glo ATP luminescence, 24 h; at 35 µM (top of the series)", "outline": "as §1", "values": [
      {"smiles": "NC1=C(c2ccc(OC(F)(F)F)cc2)C(=O)c2ccccc2C1=O", "activity change, negative = cytotoxicity": "-3.65% (inactive)"},
      {"smiles": "O=C1C(NS(=O)(=O)c2ccccc2)=C(N2CCOCC2)C(=O)c2ccccc21", "activity change, negative = cytotoxicity": "-1.41% (inactive)"},
      {"smiles": "O=C1C(NS(=O)(=O)c2ccccc2)=C(N2CCCCC2)C(=O)c2ccccc21", "activity change, negative = cytotoxicity": "0.773% (inactive)"},
      {"smiles": "CCN1CCN(C2=C(NS(=O)(=O)c3ccc(Br)cc3)C(=O)c3ccccc3C2=O)CC1", "activity change, negative = cytotoxicity": "8.86% (inactive)"},
      {"smiles": "NC1=C(NS(=O)(=O)c2ccc(Br)s2)C(=O)c2ccccc2C1=O", "activity change, negative = cytotoxicity": "3.75% (inactive)"},
      {"smiles": "O=C1C(Nc2ccccc2)=C(NS(=O)(=O)c2ccccc2[N+](=O)[O-])C(=O)c2ccccc21", "activity change, negative = cytotoxicity": "-2.72% (inactive)"},
      {"smiles": "O=C1C=C(NS(=O)(=O)c2ccc(Br)cc2)C(=O)c2ccccc21", "activity change, negative = cytotoxicity": "2.29% (inactive)"},
      {"smiles": "CNC1=CC(=O)c2ccccc2C1=O", "activity change, negative = cytotoxicity": "3.5% (inactive)"}
    ]}
  ]
}
